According to ChEMBL document CHEMBL4028811, “Discovery of 2-substituted 1H-benzo[d]immidazole-4-carboxamide derivatives as novel poly(ADP-ribose)polymerase-1 inhibitors with in vivo anti-tumor activity” (Eur J Med Chem, 2017):

Assays:
[1] = species on record: Homo sapiens; test: Selectivity ratio of IC50 for recombinant human PARP2 to IC50 for recombinant human PARP1
In short: (§1)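 Human recombinant PARP2 (and PARP1) expressed and purified, inhibition measured by ELISA, with AZD2281 as positive control. IC50 from concentration–response fitting.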

[2] = biological target: T1, Poly [ADP-ribose] polymerase 1 (Homo sapiens, UniProt P09874); test: Inhibition of recombinant human PARP1 expressed in Escherichia coli BL21(DE3) using histone as substrate measured after 1 hr in presence of biotinylated NAD+ by ELISA
[3] = biological target: T1, Poly [ADP-ribose] polymerase 1; test: Inhibition of PARP1 in human MX1 cells assessed as potentiation of temozolomide-induced cytotoxicity at 10 uM after 72 hrs by MTT assay relative to temozolomide alone; type: cell-based
In short: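 MX-1 cells seeded at 2000/well and exposed for 72 h to TMZ (0–0.5 mmol/L) with or without PARP inhibitor fixed at 10 μmol/L. Survival read by MTT. PF50 = IC50 of TMZ alone / IC50 of TMZ + inhibitor.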

[4] = biological target: T1, Poly [ADP-ribose] polymerase 1; test: Inhibition of recombinant human PARP1 expressed in Escherichia coli BL21(DE3) using sheared DNA as substrate measured after 1 hr in presence of NAD+
[5] = biological target: Poly [ADP-ribose] polymerase 2 (Homo sapiens, UniProt Q9UGN5); test: Inhibition of recombinant human PARP2 expressed in Escherichia coli BL21(DE3) using histone as substrate measured after 1 hr in presence of biotinylated NAD+ by ELISA; in short: as §1
Poly [ADP-ribose] polymerase 2, sequence (Q9UGN5 whole entry): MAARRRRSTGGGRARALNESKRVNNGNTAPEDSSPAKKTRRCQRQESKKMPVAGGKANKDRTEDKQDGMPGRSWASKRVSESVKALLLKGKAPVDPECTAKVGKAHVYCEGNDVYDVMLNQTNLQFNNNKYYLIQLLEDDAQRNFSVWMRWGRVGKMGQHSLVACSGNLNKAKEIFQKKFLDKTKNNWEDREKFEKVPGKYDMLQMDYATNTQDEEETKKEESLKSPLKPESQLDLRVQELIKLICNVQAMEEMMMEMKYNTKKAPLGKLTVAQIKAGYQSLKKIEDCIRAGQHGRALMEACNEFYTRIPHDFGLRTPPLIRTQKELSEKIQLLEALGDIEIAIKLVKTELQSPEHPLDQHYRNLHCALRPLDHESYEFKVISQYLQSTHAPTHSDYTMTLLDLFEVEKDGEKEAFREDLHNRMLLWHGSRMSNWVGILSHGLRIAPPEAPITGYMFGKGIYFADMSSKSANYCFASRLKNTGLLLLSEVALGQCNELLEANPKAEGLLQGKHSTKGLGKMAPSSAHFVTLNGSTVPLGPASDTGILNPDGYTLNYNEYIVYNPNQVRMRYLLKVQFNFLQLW

T1 sequence (P09874 whole entry): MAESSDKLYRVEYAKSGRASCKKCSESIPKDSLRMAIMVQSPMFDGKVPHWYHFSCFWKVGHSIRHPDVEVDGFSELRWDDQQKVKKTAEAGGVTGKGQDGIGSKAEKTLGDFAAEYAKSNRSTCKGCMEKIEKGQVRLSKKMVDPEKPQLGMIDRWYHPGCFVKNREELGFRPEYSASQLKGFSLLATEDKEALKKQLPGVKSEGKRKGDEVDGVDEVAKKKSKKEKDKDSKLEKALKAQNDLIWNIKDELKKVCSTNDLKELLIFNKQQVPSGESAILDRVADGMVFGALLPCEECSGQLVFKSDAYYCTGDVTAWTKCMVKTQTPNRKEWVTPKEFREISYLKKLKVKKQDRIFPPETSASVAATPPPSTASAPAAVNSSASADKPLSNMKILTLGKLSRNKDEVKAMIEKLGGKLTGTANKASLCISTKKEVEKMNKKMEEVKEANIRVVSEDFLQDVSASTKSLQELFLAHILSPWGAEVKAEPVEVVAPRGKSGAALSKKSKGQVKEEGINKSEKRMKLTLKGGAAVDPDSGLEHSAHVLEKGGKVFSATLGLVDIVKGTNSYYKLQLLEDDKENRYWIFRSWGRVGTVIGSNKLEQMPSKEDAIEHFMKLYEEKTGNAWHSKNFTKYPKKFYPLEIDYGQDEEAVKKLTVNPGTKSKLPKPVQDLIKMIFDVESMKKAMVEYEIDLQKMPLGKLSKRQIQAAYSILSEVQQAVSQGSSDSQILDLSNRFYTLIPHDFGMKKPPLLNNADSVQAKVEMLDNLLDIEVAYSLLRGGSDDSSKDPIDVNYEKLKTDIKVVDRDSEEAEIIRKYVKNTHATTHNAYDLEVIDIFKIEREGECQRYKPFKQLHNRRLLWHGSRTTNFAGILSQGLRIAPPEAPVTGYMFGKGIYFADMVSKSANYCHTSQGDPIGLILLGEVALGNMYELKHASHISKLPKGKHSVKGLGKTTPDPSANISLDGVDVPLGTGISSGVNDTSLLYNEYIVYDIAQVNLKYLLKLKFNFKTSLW

NC(=O)c1cccc2[nH]c(C(=O)NC3CCNCC3)nc12
Ratio IC50 [1]: < 10 | IC50 [2]: 101 nM | PF50 [3]: 1.75

NC(=O)c1cccc2[nH]c(C(=O)NC3CCCN(C4CCCCC4)C3)nc12 (stereo not drawn)
IC50 [4]: 382 nM

CC(C)CCN1CCCC(NC(=O)c2nc3c(C(N)=O)cccc3[nH]2)C1 (stereo not drawn)
IC50 [4]: 708 nM

NC(=O)c1cccc2[nH]c(C(=O)N3CCNC(=O)C3)nc12
IC50 [2]: 29 nM

CC[C@H]1CN(C(=O)c2nc3c(C(N)=O)cccc3[nH]2)CCN1
IC50 [2]: 19 nM

CCC(CC)N1CCN(C(=O)c2nc3c(C(N)=O)cc(F)cc3[nH]2)CC1=O
IC50 [2]: 88 nM

CC(C)(C)OC(=O)N1CCCC(NC(=O)c2nc3c(C(N)=O)cccc3[nH]2)C1 (stereo not drawn)
IC50 [4]: 1150 nM

CC(C)CN1CCN(C(=O)c2nc3c(C(N)=O)cccc3[nH]2)CC1
IC50 [2]: 81 nM

CC(C)(C)OC(=O)NC1CCN(C(=O)c2nc3c(C(N)=O)cc(F)cc3[nH]2)C1 (stereo not drawn)
IC50 [2]: > 100 nM

CC[C@@H]1CN(C(=O)c2nc3c(C(N)=O)cccc3[nH]2)CCN1
IC50 [2]: > 100 nM

NC(=O)c1cccc2[nH]c(C(=O)NC3CN4CCC3CC4)nc12 (stereo not drawn)
IC50 [2]: > 100 nM

CC(C)(C)OC(=O)N1CCC(NC2CCN(C(=O)c3nc4c(C(N)=O)cccc4[nH]3)C2)CC1 (stereo not drawn)
IC50 [2]: 1190 nM

CC(C)CCN1CCC(NC(=O)c2nc3c(C(N)=O)cccc3[nH]2)CC1
IC50 [2]: 111 nM

CCC(CC)N1CCC(NC(=O)c2nc3c(C(N)=O)cc(F)cc3[nH]2)CC1
IC50 [2]: 30 nM

NC(=O)c1cccc2[nH]c(C(=O)N3CCC(N)CC3)nc12
Ratio IC50 [1]: < 10 | IC50 [2]: 29 nM | IC50 [5]: 73 nM | PF50 [3]: 1.99

NC(=O)c1cc(F)cc2[nH]c(C(=O)N3CCC(N)CC3)nc12
Ratio IC50 [1]: < 10 | IC50 [2]: 2.76 nM | IC50 [5]: 24 nM | PF50 [3]: 0.98

NC(=O)c1cccc2[nH]c(C(=O)NC3CCN(CC(F)(F)F)CC3)nc12
Ratio IC50 [1]: < 10 | IC50 [2]: 34 nM | IC50 [5]: 100 nM | PF50 [3]: 0.93

NC(=O)c1cccc2[nH]c(C(=O)NC3CCN(C4CCNCC4)CC3)nc12
IC50 [2]: 316 nM

CC(C)(C)OC(=O)N1CCC(NC2CCN(C(=O)c3nc4c(C(N)=O)cccc4[nH]3)CC2)CC1
IC50 [2]: 250 nM

CC(C)(C)OC(=O)NC1CCN(C(=O)c2nc3c(C(N)=O)cccc3[nH]2)C1 (stereo not drawn)
IC50 [2]: 857 nM

NC(=O)c1cc(F)cc2[nH]c(C(=O)N3CCNC(=O)C3)nc12
IC50 [2]: 15 nM

CC(C)(C)OC(=O)N1CCC(NC(=O)c2nc3c(C(N)=O)cccc3[nH]2)CC1
IC50 [2]: 644 nM

CC(C)(C)OC(=O)N1CCC(N2CCC(NC(=O)c3nc4c(C(N)=O)cccc4[nH]3)CC2)CC1
IC50 [2]: 868 nM

NC(=O)c1cccc2[nH]c(C(=O)N3CCC(NC4CCCCC4)CC3)nc12
IC50 [2]: 70 nM

NC(=O)c1cccc2[nH]c(C(=O)NC3CCN(CC4CC4)CC3)nc12
Ratio IC50 [1]: < 10 | IC50 [2]: 108 nM | IC50 [5]: 130 nM | PF50 [3]: 3.53

CC(C)(C)OC(=O)NC1CCN(C(=O)c2nc3c(C(N)=O)cccc3[nH]2)CC1
IC50 [2]: 968 nM

NC(=O)c1cccc2[nH]c(C(=O)NC3CCCNC3)nc12 (stereo not drawn)
IC50 [4]: 199 nM

CC(C)(C)OC(=O)N1CCN(C(=O)c2nc3c(C(N)=O)cccc3[nH]2)CC1
IC50 [2]: 152 nM

CC(C)(C)OC(=O)N1CCC(N2CCCC(NC(=O)c3nc4c(C(N)=O)cccc4[nH]3)C2)CC1 (stereo not drawn)
IC50 [4]: 818 nM
